Test results from ChEMBL document CHEMBL1123849, “Synthesis and binding affinities of analogues of cholecystokinin-(30-33) as probes for central nervous system cholecystokinin receptors” (J Med Chem, 1987).
Square brackets hold non-standard residues; d marks the D form. Peptide text beside a SMILES is read from it. * marks the point of attachment. sY = N[C@@H](Cc1ccc(OS(=O)(=O)O)cc1)C(=O)O; Boc = CC(C)(C)OC(=O)*

The molecules below were run against T1, Cholecystokinin receptor (Mus musculus, UniProt O08786+P56481) (assay: Displacement of [3H]pentagastrin from Cholecystokinin receptor of mouse cerebral cortex).
T1 sequence (O08786 whole entry): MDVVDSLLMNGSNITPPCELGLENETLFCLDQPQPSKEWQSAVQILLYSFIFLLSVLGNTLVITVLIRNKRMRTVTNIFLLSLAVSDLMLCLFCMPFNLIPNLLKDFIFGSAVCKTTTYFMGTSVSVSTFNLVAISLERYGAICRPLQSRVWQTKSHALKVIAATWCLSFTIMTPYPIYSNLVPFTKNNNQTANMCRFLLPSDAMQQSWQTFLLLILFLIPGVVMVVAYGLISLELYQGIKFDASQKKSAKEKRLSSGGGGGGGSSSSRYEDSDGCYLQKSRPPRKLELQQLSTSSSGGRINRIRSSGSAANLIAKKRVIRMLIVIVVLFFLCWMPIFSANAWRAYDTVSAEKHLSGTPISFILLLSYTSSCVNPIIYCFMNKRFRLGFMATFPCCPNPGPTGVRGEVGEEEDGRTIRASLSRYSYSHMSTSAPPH
T1 sequence (P56481 whole entry): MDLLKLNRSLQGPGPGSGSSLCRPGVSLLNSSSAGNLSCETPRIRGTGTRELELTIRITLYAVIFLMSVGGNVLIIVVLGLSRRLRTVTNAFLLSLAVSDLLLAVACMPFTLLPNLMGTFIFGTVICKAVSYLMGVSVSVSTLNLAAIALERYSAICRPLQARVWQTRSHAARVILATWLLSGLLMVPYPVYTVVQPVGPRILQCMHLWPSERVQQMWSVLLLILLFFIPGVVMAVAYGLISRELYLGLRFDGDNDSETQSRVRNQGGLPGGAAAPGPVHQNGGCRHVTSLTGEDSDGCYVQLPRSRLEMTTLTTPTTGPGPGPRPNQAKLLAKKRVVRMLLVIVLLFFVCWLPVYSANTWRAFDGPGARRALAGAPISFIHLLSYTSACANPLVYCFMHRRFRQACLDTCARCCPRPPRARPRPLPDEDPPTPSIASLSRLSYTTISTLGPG
Assay type: tissue-based
Procedure, shortened: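 Radioligand was [3H]-Boc-β-alanyl-CCK-30-33 (pentagastrin), displaced from central CCK receptors in homogenized mouse cerebral cortex.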

| SMILES | Ki [nM] |
| --- | --- |
| CC(C)(C)OC(=O)N[C@@H](Cc1c[nH]c2ccccc12)C(=O)NCCC(=O)NC(Cc1ccccc1)C(N)=O (stereo partly specified) | 45000 |
| CSCC[C@H](NC(=O)[C@H](Cc1c[nH]c2ccccc12)NC(=O)OC(C)(C)C)C(=O)N[C@@H](CC(=O)O)C(=O)N[C@@H](Cc1ccccc1)C(N)=O | 1.8 |
| CC(C)(C)OC(=O)N[C@@H](Cc1c[nH]c2ccccc12)C(=O)NCC(=O)N[C@@H](Cc1ccccc1)C(N)=O (Boc-Trp-Gly-Phe-NH2) | 11000 |
| CC(C)(C)OC(=O)N[C@@H](Cc1c[nH]c2ccccc12)C(=O)NCC(=O)N[C@@H](CC(=O)O)C(=O)N[C@@H](Cc1ccccc1)C(N)=O (Boc-WGDF-NH2) | 1600 |
| CSCC[C@H](NC(=O)[C@H](Cc1c[nH]c2ccccc12)NC(=O)OC(C)(C)C)C(=O)NCC(=O)N[C@@H](Cc1ccccc1)C(N)=O (Boc-WMGF-NH2) | 24000 |
| CSCC[C@H](N)C(=O)N[C@@H](CC(=O)O)C(=O)N[C@@H](Cc1ccccc1)C(N)=O (H-Met-Asp-Phe-NH2) | 100000 |
| CSCC[C@H](NC(=O)[C@H](Cc1c[nH]c2ccccc12)NC(=O)CNC(=O)[C@H](CCSC)NC(=O)[C@@H](N)Cc1ccc(OS(=O)(=O)O)cc1)C(=O)N[C@@H](CC(=O)O)C(=O)N[C@@H](Cc1ccccc1)C(N)=O (H-[sY]MGWMDF-NH2) | 2 |
| CSCC[C@H](NC(=O)[C@H](Cc1ccc(OS(=O)(=O)O)cc1)NC(=O)[C@@H](N)CC(=O)O)C(=O)NCC(=O)N[C@@H](Cc1c[nH]c2ccccc12)C(=O)N[C@@H](CCSC)C(=O)N[C@@H](CC(=O)O)C(=O)N[C@@H](Cc1ccccc1)C(N)=O (stereo in doubt; 1) [SINCALIDE] | 3 |
| CSCC[C@H](NC(=O)[C@H](Cc1ccc(OS(=O)(=O)O)cc1)NC(=O)[C@@H](N)CC(=O)O)C(=O)NCC(=O)N[C@@H](Cc1c[nH]c2ccccc12)C(=O)N[C@@H](CCSC)C(=O)N[C@@H](CC(=O)O)C(=O)N[C@@H](Cc1ccccc1)C(N)=O (stereo in doubt; 2) [SINCALIDE] | 180 |
| CSCC[C@H](NC(=O)[C@H](Cc1c[nH]c2ccccc12)NC(=O)CCNC(=O)OC(C)(C)C)C(=O)N[C@@H](CC(=O)O)C(=O)N[C@@H](Cc1ccccc1)C(N)=O [PENTAGASTRIN] | 0.6 |
| CSCC[C@H](NC(=O)[C@@H](N)Cc1c[nH]c2ccccc12)C(=O)N[C@@H](CC(=O)O)C(=O)N[C@@H](Cc1ccccc1)C(N)=O [TETRAGASTRIN] | 3 |
